The test system of assay [1] is MCF7. Nature of the assay: Cell cycle arrest in human MCF7 cells assessed as accumulation at G0 phase at 10 uM after 24 hrs by FACS analysis. Format: functional. The procedure, abridged: (§1)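 MCF-7 breast carcinoma cells were exposed to 10 µM test compound for 24 h, with DMSO as the vehicle control. Cell-cycle distribution was read by FACS as the percentage of cells in G0, G1, S and G2/M.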
For orientation: In flow cytometry, cells or beads pass a laser one at a time.

In assay [2] the test system is MCF7. Nature of the assay: Cell cycle arrest in human MCF7 cells assessed as accumulation at G1 phase at 10 uM after 24 hrs by FACS analysis. Format: functional. The procedure, abridged:
as §1

Assay [3] relates to MCF7. In words: Cell cycle arrest in human MCF7 cells assessed as accumulation at S phase at 10 uM after 24 hrs by FACS analysis. Format: functional. Put shortly: as §1
Assay [4] deals with MCF7. In words: Cell cycle arrest in human MCF7 cells assessed as accumulation at G2/M phase at 10 uM after 24 hrs by FACS analysis. Format: functional. The procedure, abridged: as §1
The subject of assay [5] is MCF7. In words: Cell cycle arrest in human MCF7 cells assessed as accumulation at G0 phase at 30 uM after 24 hrs by FACS analysis. Format: functional. The procedure, abridged: (§2)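 MCF-7 cells were treated at 30 µM for 24 h alongside a DMSO control. Fractions in G0, G1, S and G2/M phases were measured by FACS, and values are means of three experiments.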
Assay [6] deals with MCF7. Nature of the assay: Cell cycle arrest in human MCF7 cells assessed as accumulation at G1 phase at 30 uM after 24 hrs by FACS analysis. In kind it is functional. Put shortly:
as §2

Assay [7] deals with MCF7. Nature of the assay: Cell cycle arrest in human MCF7 cells assessed as accumulation at S phase at 30 uM after 24 hrs by FACS analysis. Format: functional. Put shortly:
as §2

In assay [8] the test system is MCF7. Nature of the assay: Cell cycle arrest in human MCF7 cells assessed as accumulation at G2/M phase at 30 uM after 24 hrs by FACS analysis. In kind it is functional. Put shortly: as §2
For assay [9], the system named is MCF7. Nature of the assay: Induction of apoptosis in human MCF7 cells assessed as decrease in procaspase 7 level at 30 uM after 24 hrs by Western blot analysis. Format: functional, cell-based. The procedure, abridged:
(§3)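 MCF-7 breast carcinoma cells were exposed to 30 µM compound for 24 h, with CA-4 as positive control. Cell lysates were then immunoblotted with antibodies to procaspase-7 and cleavage-specific PARP, using β-actin as loading control.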

The test system of assay [10] is MCF7. Nature of the assay: Induction of apoptosis in human MCF7 cells assessed as […] in PARP cleavage at 30 uM after 24 hrs by Western blot analysis. In kind it is functional, cell-based. The procedure, abridged: as §3
In general terms: A western blot detects proteins with antibodies after separation by electrophoresis.

In ChEMBL document CHEMBL1208778, “Synthesis and anti-cancer activity of chalcone linked imidazolones” (2010) one finds Activity data, which are given here for one compound.

Active and inactive are the calls of the source. No cut-off for these calls is given here.

`COc1cc(/C=C/C(=O)c2cccc(N)c2)cc(OC)c1OC`: the Activity was 2.87% with MCF7 [1]; 56.17% in the assay with MCF7 [2]; 14.96% with MCF7 [3]; 23.57% in the assay on MCF7 [4]; 22.58% in the assay on MCF7 [5]; 52.31% in the assay on MCF7 [6]. In addition, the Activity is listed as 9.31% with MCF7 [7] and 15.8% in the assay on MCF7 [8]. In addition, the result in the assay on MCF7 [9] and with MCF7 [10] was inactive.
